Results published in ChEMBL document CHEMBL1123430, “Potential tumor- or organ-imaging agents. 26. Polyiodinated 2-substituted triacylglycerols as hepatographic agents” (J Med Chem, 1986).

Tests used:
Rattus norvegicus [1] = assay: Distribution of radioactivity of radiolabeled compound in liver of female rats 5 minutes after intravenous administration; assay type: ADME, organism-based; details: in vivo
Rattus norvegicus [2] = assay: Percentage […]/CH3OH extract of the radiolabeled compound in rat liver 5 minutes after iv administration; assay type: functional
Summary of the method: (§1)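 Liver and plasma were taken at 5 or 30 min. Plasma was extracted by a modified Folch procedure, and liver was homogenized and extracted. Extracts were run on TLC in hexane/ethyl acetate (5:2) for esters or THF/hexane (1:1) for acids, with unlabeled compound as reference. Plates were cut into 1-cm strips and counted. Values are percent ± SEM, n = 3-5.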

Rattus norvegicus [3] = assay: Polyacrylamide Gel Electrophoresis (PAGE) analysis of rat plasma 5 minutes after intravenous administration of radiolabeled compound (below albumin ); assay type: functional, organism-based
Summary of the method: (§2)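 ¹²⁵I-labeled compound, radioiodinated by exchange in a pivalic acid melt, solubilized in normal saline with Tween 20 and given iv to adult female Sprague–Dawley rats (200–250 g), 5–30 μCi/animal, 3–4 rats per time point. Plasma was run on polyacrylamide gels. Gels were sectioned and gamma counted. Radioactivity per band (stacking gel, LDL, HDL, albumin, below albumin) is given as % of total applied; mean ± SEM, n = 3-5.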

Rattus norvegicus [4] = assay: Distribution of radioactivity of radiolabeled compound in liver of female rats 30 minutes after intravenous administration; assay type: ADME, organism-based; details: in vivo, 0.5 h
Rattus norvegicus [5] = assay: Percentage parent compound in rat liver 5 minutes after iv administration of the radiolabeled compound by thin-layer chromatography; assay type: functional; summary of the method: as §1
Rattus norvegicus [6] = assay: Percentage […]/CH3OH extract of the radiolabeled compound in rat plasma 5 minutes after iv administration; assay type: functional; summary of the method: as §1
Rattus norvegicus [7] = assay: Polyacrylamide Gel Electrophoresis (PAGE) analysis of rat plasma 5 minutes after intravenous administration of radiolabeled compound in stacking gel; assay type: functional, organism-based; summary of the method: as §2
Rattus norvegicus [8] = assay: Percentage parent compound in rat liver 30 minutes after iv administration of the radiolabeled compound by thin-layer chromatography; assay type: functional; summary of the method: as §1
Rattus norvegicus [9] = assay: Polyacrylamide Gel Electrophoresis (PAGE) analysis of rat plasma 30 minutes after intravenous administration of radiolabeled compound (below albumin); assay type: functional, organism-based
Summary of the method: (§3)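 Gels were sectioned and counted in a γ counter. Radioactivity in each band (stacking gel, LDL, HDL, albumin, below albumin) is expressed as a percentage of the total radioactivity applied to the gel, ± SEM, n = 3-5.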

Rattus norvegicus [10] = assay: Distribution of radioactivity of radiolabeled compound in kidney of female rats 30 minutes after intravenous administration; assay type: ADME, organism-based; details: in vivo, 0.5 h
Rattus norvegicus [11] = assay: Distribution of radioactivity of radiolabeled compound in blood of female rats 30 minutes after intravenous administration; assay type: ADME, organism-based; details: in vivo, 0.5 h
Rattus norvegicus [12] = assay: Distribution of radioactivity of radiolabeled compound in kidney of female rats 5 minutes after intravenous administration; assay type: ADME, organism-based; details: in vivo
Rattus norvegicus [13] = assay: Polyacrylamide Gel Electrophoresis (PAGE) analysis of rat plasma 30 minutes after intravenous administration of radiolabeled compound in high density lipoprotein; assay type: functional, organism-based; summary of the method: as §3
Rattus norvegicus [14] = assay: Polyacrylamide Gel Electrophoresis (PAGE) analysis of rat plasma 5 minutes after intravenous administration of radiolabeled compound in high density lipoprotein; assay type: functional, organism-based; summary of the method: as §2
Rattus norvegicus [15] = assay: Distribution of radioactivity of radiolabeled compound in blood of female rats 5 minutes after intravenous administration; assay type: ADME, organism-based; details: in vivo
Rattus norvegicus [16] = assay: Percentage parent compound in rat plasma 30 minutes after iv administration of the radiolabeled compound by thin-layer chromatography; assay type: functional; summary of the method: as §1
Rattus norvegicus [17] = assay: Polyacrylamide Gel Electrophoresis (PAGE) analysis of rat plasma 30 min after intravenous administration of radiolabeled compound in albumin; assay type: functional, organism-based; summary of the method: as §3
Rattus norvegicus [18] = assay: Distribution of radioactivity of radiolabeled compound in heart of female rats 5 minutes after intravenous administration; assay type: ADME, organism-based; details: in vivo
Rattus norvegicus [19] = assay: Distribution of radioactivity of radiolabeled compound in lung of female rats 30 minutes after intravenous administration; assay type: ADME, organism-based; details: in vivo, 0.5 h
Rattus norvegicus [20] = assay: Distribution of radioactivity of radiolabeled compound in heart of female rats 30 minutes after intravenous administration; assay type: ADME, organism-based; details: in vivo, 0.5 h
Rattus norvegicus [21] = assay: Polyacrylamide Gel Electrophoresis (PAGE) analysis of rat plasma 30 minutes after intravenous administration of radiolabeled compound in low-density lipoprotein; assay type: functional, organism-based; summary of the method: as §3
Rattus norvegicus [22] = assay: Percentage parent compound in rat plasma 5 minutes after iv administration of the radiolabeled compound by thin-layer chromatography; assay type: functional; summary of the method: as §1
Rattus norvegicus [23] = assay: Polyacrylamide Gel Electrophoresis (PAGE) analysis of rat plasma 30 minutes after intravenous administration of radiolabeled compound concentration in stacking gel; assay type: functional, organism-based; summary of the method: as §3
Rattus norvegicus [24] = assay: Percentage […]/CH3OH extract of the radiolabeled compound in rat plasma 30 minutes after iv administration; assay type: functional; summary of the method: as §1
Rattus norvegicus [25] = assay: Distribution of radioactivity of radiolabeled compound in lung of female rats 5 minutes after intravenous administration; assay type: ADME, organism-based; details: in vivo
Rattus norvegicus [26] = assay: Polyacrylamide Gel Electrophoresis (PAGE) analysis of rat plasma 5 minutes after intravenous administration of radiolabeled compound in low-density lipoprotein; assay type: functional, organism-based; summary of the method: as §2
Rattus norvegicus [27] = assay: Percentage […]/CH3OH extract of the radiolabeled compound in rat liver 30 minutes after iv administration; assay type: functional; summary of the method: as §1
Rattus norvegicus [28] = assay: Polyacrylamide Gel Electrophoresis (PAGE) analysis of rat plasma 5 min after intravenous administration of radiolabeled compound in albumin; assay type: functional, organism-based; summary of the method: as §3
Rattus norvegicus [29] = assay: Polyacrylamide Gel Electrophoresis (PAGE) analysis of rat plasma 30 minutes after intravenous administration of radiolabeled compound concentration of stacking gel; assay type: functional, organism-based; summary of the method: as §3
Rattus norvegicus [30] = assay: Polyacrylamide Gel Electrophoresis (PAGE) analysis of rat plasma 30 min after intravenous administration of radiolabeled compound in low-density lipoprotein; assay type: functional, organism-based; summary of the method: as §3
Rattus norvegicus [31] = assay: Polyacrylamide Gel Electrophoresis (PAGE) analysis of rat plasma 30 min after intravenous administration of radiolabeled compound at concentration of high density; assay type: functional, organism-based; summary of the method: as §3
Rattus norvegicus [32] = assay: Polyacrylamide Gel Electrophoresis (PAGE) analysis of rat plasma 5 minutes after intravenous administration of radiolabeled compound (below albumin); assay type: functional, organism-based; summary of the method: as §2
Rattus norvegicus [33] = assay: Polyacrylamide Gel Electrophoresis (PAGE) analysis of rat plasma 5 min after intravenous administration of radiolabeled compound in low-density lipoprotein; assay type: functional, organism-based; summary of the method: as §2
Rattus norvegicus [34] = assay: Polyacrylamide Gel Electrophoresis (PAGE) analysis of rat plasma 30 min after intravenous administration of radiolabeled compound ( below albumin ); assay type: functional, organism-based; summary of the method: as §3
Rattus norvegicus [35] = assay: Polyacrylamide Gel Electrophoresis (PAGE) analysis of rat plasma after intravenous administration of radiolabeled compound in high density lipoprotein; assay type: functional, organism-based; summary of the method: as §2
Rattus norvegicus [36] = assay: Polyacrylamide Gel Electrophoresis (PAGE) analysis of rat plasma after intravenous administration of radiolabeled compound concentration of stacking gel; assay type: functional, organism-based; summary of the method: as §2
Rattus norvegicus [37] = assay: Polyacrylamide Gel Electrophoresis (PAGE) analysis of rat plasma after intravenous administration of radiolabeled compound at concentration of low-density lipoprotein; assay type: functional, organism-based; summary of the method: as §2
Rattus norvegicus [38] = assay: Polyacrylamide Gel Electrophoresis (PAGE) analysis of rat plasma 5 minutes after intravenous administration of radiolabeled compound in albumin; assay type: functional, organism-based; summary of the method: as §2
Rattus norvegicus [39] = assay: Polyacrylamide Gel Electrophoresis (PAGE) analysis of rat plasma 30 minutes after intravenous administration of radiolabeled compound (below albumin ); assay type: functional, organism-based; summary of the method: as §3
Rattus norvegicus [40] = assay: Polyacrylamide Gel Electrophoresis (PAGE) analysis of rat plasma 30 minutes after intravenous administration of radiolabeled compound in albumin; assay type: functional, organism-based; summary of the method: as §3
Rattus norvegicus [41] = assay: Polyacrylamide Gel Electrophoresis (PAGE) analysis of rat plasma 30 min after intravenous administration of radiolabeled compound in stacking gel; assay type: functional, organism-based; summary of the method: as §3
Rattus norvegicus [42] = assay: Polyacrylamide Gel Electrophoresis (PAGE) analysis of rat plasma 5 min after intravenous administration of radiolabeled compound (below albumin); assay type: functional, organism-based; summary of the method: as §3
Rattus norvegicus [43] = assay: Polyacrylamide Gel Electrophoresis (PAGE) analysis of rat plasma 30 min after intravenous administration of radiolabeled compound (below albumin); assay type: functional, organism-based; summary of the method: as §3
Rattus norvegicus [44] = assay: Distribution of radioactivity of radiolabeled compound in heart of female rats 30 minutes after intravenous administration at; assay type: ADME, organism-based; details: in vivo, 0.5 h

| SMILES | Dose (Rattus norvegicus [1]) [%] | Activity (Rattus norvegicus [2]) [%] | Dose (Rattus norvegicus [4]) [%] | Activity (Rattus norvegicus [6]) [%] | Concentration (Rattus norvegicus [7]) [%] | Dose (Rattus norvegicus [10]) [%] | Dose (Rattus norvegicus [11]) [%] | Dose (Rattus norvegicus [12]) [%] | Concentration (Rattus norvegicus [13]) [%] | Concentration (Rattus norvegicus [14]) | Dose (Rattus norvegicus [15]) [%] | Concentration (Rattus norvegicus [17]) | Dose (Rattus norvegicus [18]) [%] | Dose (Rattus norvegicus [19]) [%] | Dose (Rattus norvegicus [20]) [%] | Activity (Rattus norvegicus [24]) [%] | Dose (Rattus norvegicus [25]) [%] | Concentration (Rattus norvegicus [26]) [%] | Activity (Rattus norvegicus [27]) [%] | Concentration (Rattus norvegicus [28]) | further results |
| --- | --- | --- | --- | --- | --- | --- | --- | --- | --- | --- | --- | --- | --- | --- | --- | --- | --- | --- | --- | --- | --- |
| CCCCCCCCCCCCCCCC(=O)OCC(COC(=O)CCCCCCCCCCCCCCC)OC(=O)Cc1c(I)cc(I)c(N)c1I | 2.96 | 91.2 | 4 | 89.4 | 9 | 0.87 | 6.5 | 0.93 | 53.4 | 50.5 | 6.23 | 1.9 | 0.63 | 1.34 | 0.68 | 81.5 | 1.41 | 34 | 83.1 | 3.3 | Concentration (Rattus norvegicus [3]): 3.2; Activity (Rattus norvegicus [5]): 91.7%; Activity (Rattus norvegicus [8]): 89%; Concentration (Rattus norvegicus [9]): 0.5; Activity (Rattus norvegicus [16]): 91.9%; Concentration (Rattus norvegicus [21]): 41.2%; Activity (Rattus norvegicus [22]): 97.7%; Concentration (Rattus norvegicus [23]): 3% |
| CCCCCCCCCCCCCCCC(=O)OCC(COC(=O)CCCCCCCCCCCCCCC)OC(=O)C(CC)Cc1c(I)cc(I)c(N)c1I (stereo not given) | 2.16 | 84.4 | 4.6 | 85.7 | 4.6 | 0.65 | 3.73 | 0.65 |  | 52.6 | 6.04 | 5.4 | 0.6 | 0.97 | 1.92 | 92.2 | 1.15 |  | 79.7 | 4.4 | Concentration (Rattus norvegicus [3]): 3; Concentration (Rattus norvegicus [29]): 7.1; Concentration (Rattus norvegicus [30]): 27.5; Concentration (Rattus norvegicus [31]): 54.1; Concentration (Rattus norvegicus [32]): 3; Concentration (Rattus norvegicus [33]): 35.1 |
| CCC(Cc1c(I)cc(I)c(N)c1I)C(=O)O (stereo not given) [IOPANOIC ACID] | 1.64 |  | 1.46 |  | 0.6 | 0.52 | 1.21 | 0.71 |  | 19.8 | 2.19 | 78.4 | 0.74 | 0.61 | 0.46 |  | 0.81 | 0.5 |  | 77.5 | Concentration (Rattus norvegicus [34]): 6.7%; Concentration (Rattus norvegicus [35]): 8.7%; Concentration (Rattus norvegicus [36]): 3.9; Concentration (Rattus norvegicus [37]): 2.2; Concentration (Rattus norvegicus [38]): 77.5 |
| Nc1c(I)cc(I)c(CCCCCCCCCCCCCCCCC(=O)O)c1I | 6.3 |  | 4.37 |  | 5.2 | 1.01 | 1.23 | 0.48 | 18.5 | 26.6 | 2.25 |  | 1.06 | 0.84 | 1.01 |  | 1.11 | 4.7 |  | 60 | Concentration (Rattus norvegicus [29]): 7.6; Concentration (Rattus norvegicus [39]): 10%; Concentration (Rattus norvegicus [32]): 3.5; Concentration (Rattus norvegicus [21]): 3.2%; Concentration (Rattus norvegicus [40]): 60.6 |
| CCCCCCCCCCCCCCCC(=O)OCC(COC(=O)CCCCCCCCCCCCCCC)OC(=O)CCCCCCCCCCCCCCCCc1c(I)cc(I)c(N)c1I | 4.07 | 44.3 | 5.97 | 83.8 | 4.6 | 1.29 | 1.42 | 0.42 | 27 | 48.1 | 2.5 | 44.6 | 0.49 | 1.72 |  | 71.3 | 3.16 | 12.6 | 47.2 | 32.1 | Activity (Rattus norvegicus [5]): 24%; Activity (Rattus norvegicus [8]): 40.8%; Concentration (Rattus norvegicus [30]): 8.6; Concentration (Rattus norvegicus [41]): 10.9; Activity (Rattus norvegicus [16]): 23.8%; Concentration (Rattus norvegicus [42]): 2.7; Concentration (Rattus norvegicus [43]): 9; Activity (Rattus norvegicus [22]): 32.6%; Dose (Rattus norvegicus [44]): 0.74% |
